Unmarked numbers belong to inactive results. Records with an inconclusive call do not appear. The source made the active and inactive calls.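 Rule for the calls, unless noted: active = viability at or below 27.92% in each of two runs, the all-compound median minus 4 SD; inconclusive = no clear call, values can overlap the other calls; inactive = the rest.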
Assays:
[1] = OD615 S. cerevisiae growth inhibition, permissive medium, pilot counter-assay, permissive growth control for S. cerevisiae lifespan shortening project (AID 705;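 active = growth inhibition above 25% in both replicates, a cutoff set 3 SD above the mean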); details: OD615, 24 h, at 10 µM, hits give high values
Outline: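 assay system = Saccharomyces cerevisiae strain carrying genetically modified DeaD replicative-lifespan system | medium = SC raffinose/galactose permissive medium | dosing = 10 µM single dose, 0.25% DMSO | schedule = 24 h compound exposure at 30 °C after 4 h pre-growth | measured by = OD at 615 nm | read-out basis = growth inhibition from lowered OD615 after 24 h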

[2] = Restrictive medium S. cerevisiae growth inhibition, OD615, pilot screen of yeast lifespan reduction project, restrictive growth control (AID 706;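 active = growth inhibition above a set limit, 3 SD over mean compound inhibition, in both replicates, cut at about 43% in these data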;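 note: modified DeaD lifespan yeast strain shifted to restrictive glucose medium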); details: OD615, 48 h, at 10 µM, hits give high values
Outline: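 Buffer or medium: CSMM-D glucose medium. Material: genetically modified Saccharomyces cerevisiae, DeaD replicative lifespan assay strain. Times: 48 h compound exposure at 30 °C. Measured by: optical density at 615 nm.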

[3] = viability gain of MRP-1-high H69AR cells under doxorubicin, pilot screen, MRP-1 activator project, CellTiter-Glo, duplicate (AID 807;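 active = viability increase at or above a cutoff of the median across tested compounds plus 3 SD, cut at about 8.5% in these data, passing the limit was not always enough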;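 note: compound pretreatment 18-22 h then 72 h combined with doxorubicin; 0% = doxorubicin alone and 100% = vehicle without doxorubicin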); details: H69AR viability with doxorubicin, CellTiter-Glo luminescence; at 10 µM; hits give high values
[4] = growth suppression of beta-catenin knockout HCT116, pilot screen, human colon tumor cells (AID 823;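 active = cell viability at or below a set limit in both duplicate runs, the limit being the all-compound median minus 4 SD, cut at about 23% in these data, passing the limit was not always enough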;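 note: 0% = wells killed by 20 µM Hyamine and 100% = untreated DMSO cell wells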); details: CellTiter-Glo, 60 h, at 10 µM, hits give low values
[5] = growth suppression of PTEN-deleted HCT116, pilot screen, cell-based, HCT116 clonal line, CellTiter-Glo (AID 824); details: 60 h, at 10 µM, hits give low values;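 note: 0% = 20 µM Hyamine control and 100% = vehicle cell control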
[6] = inhibitors of the yeast RAM network, pilot screen, dse1pr::URA3 reporter, 5-FOA selection (AID 869;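 active = inhibition over a set limit, the all-compound mean plus 3 SD, in both replicate runs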;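 note: 0% = DMSO wells with no growth and 100% = 10 µM 1-NA-PP1 with full growth; RAM network block rescues cells from 5-FOA so hits raise OD615 growth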); details: S. cerevisiae dse1pr::URA3 5-FOA growth, OD615, 2 d; at 10 µM; hits give high values; strain carries analog-sensitive mutant Cbk1 kinase
[7] = RAM signaling pathway blockade in yeast – S. cerevisiae, Pdr1DBD-CYC8 efflux-inhibited sensitized strain, primary screen (AID 1298;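 active = RAM network inhibition above 8.4% in each of two replicates, 3 SD over the compound average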;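 note: 0% = DMSO untreated cells without growth and 100% = 10 µM 1-NA-PP1 full growth; higher means more yeast growth rescued from 5-FOA killing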); details: S. cerevisiae cbk1-as DSE1-URA3 strain, 5-FOA growth OD615, 2 d; at 50 µM; hits give high values

CC(C)(C)c1ccc(-c2cc(N)n[nH]2)cc1
growth inhibition [1]: 2.28%
growth inhibition [2]: 13.2%
viability increase [3]: -2.81%
viability [4]: 95.5%
viability [5]: 90.1%
inhibition [6]: 2.32%
RAM network inhibition [7]: 2.2%

O=C(CC1Oc2ccccc2NC1=O)NC1CCCC1 (configuration not stated)
growth inhibition [1]: 1.69%
growth inhibition [2]: 2.71%
viability increase [3]: 0.05%
viability [4]: 103%
viability [5]: 102%
inhibition [6]: 1.33%
RAM network inhibition [7]: 0.1%

CCOc1ccc(NC(=O)N(CCN(C)C)C(C)c2ccncc2)cc1 (configuration not stated)
growth inhibition [1]: 2.97%
growth inhibition [2]: 4.26%
viability increase [3]: -1.59%
viability [4]: 85.6%
viability [5]: 90.2%
inhibition [6]: 1.05%
RAM network inhibition [7]: 1.38%

CCC1CCCCN1C(=O)CSc1nc(N)c(NC(=O)c2ccco2)c(=O)[nH]1 (configuration not stated)
growth inhibition [1]: 12.5%
growth inhibition [2]: 10.7%
viability increase [3]: -2.48%
viability [4]: 106%
viability [5]: 99%
inhibition [6]: 2.09%
RAM network inhibition [7]: 2.2%

N#Cc1c2n(c3c(=O)n(Cc4ccc(Cl)cc4)cnc13)CCCC2
growth inhibition [1]: -12.5%
growth inhibition [2]: -5.03%
viability increase [3]: 1.08%
viability [4]: 93.8%
viability [5]: 87%
inhibition [6]: 0.755%
RAM network inhibition [7]: 4.22%

Cn1c(NC(=O)CC(C)(C)C)cc(=O)n(C)c1=O
growth inhibition [1]: -2.31%
growth inhibition [2]: -7.82%
viability increase [3]: -0.07%
viability [4]: 104%
viability [5]: 105%
inhibition [6]: 3.15%
RAM network inhibition [7]: -1.17%

C=C(C)CSc1nc2c(cc1C#N)CCC2
growth inhibition [1]: 9.43%
growth inhibition [2]: 21.6%
viability increase [3]: 1.11%
viability [4]: 99.4%
viability [5]: 99.1%
inhibition [6]: 2.3%
RAM network inhibition [7]: 1.58%

CC(=O)CC(=O)Nc1cccc2c1CCCC2
growth inhibition [1]: -1.4%
growth inhibition [2]: -1.66%
viability increase [3]: -1.76%
viability [4]: 92.6%
viability [5]: 91.5%
inhibition [6]: -0.665%
RAM network inhibition [7]: 1.72%

CN(CC(=O)N1CCc2ccccc21)S(=O)(=O)c1cccc2cccnc12
growth inhibition [1]: -0.355%
growth inhibition [2]: -2.55%
viability increase [3]: -3.47%
viability [4]: 93.9%
viability [5]: 90.8%
inhibition [6]: 1.47%
RAM network inhibition [7]: 8.8%

CC(C)c1nc2cc3ccccc3cc2[nH]1
growth inhibition [1]: -5.02%
growth inhibition [2]: -20.5%
viability increase [3]: -3.6%
viability [4]: 73.5%
viability [5]: 81.8%
inhibition [6]: 0.18%
RAM network inhibition [7]: 7.45%

O=C(O)CSCC(=O)c1ccccc1
growth inhibition [1]: -6.96%
growth inhibition [2]: -1.74%
viability increase [3]: 0.58%
viability [4]: 107%
viability [5]: 101%
inhibition [6]: 1.15%
RAM network inhibition [7]: -0.89%

O=C(NCCCN1CCCCC1)c1ccc2c(=O)n(CCc3ccccc3)c(=O)[nH]c2c1
growth inhibition [1]: -7.09%
growth inhibition [2]: -6.43%
viability increase [3]: -3.27%
viability [4]: 77.3%
viability [5]: 83%
inhibition [6]: 0.675%
RAM network inhibition [7]: 8.53%

CCC(C)NC(=O)C(Cc1ccccc1)n1cccc1 (configuration not stated)
growth inhibition [1]: -9.66%
growth inhibition [2]: -6.93%
viability increase [3]: 0.42%
viability [4]: 101%
viability [5]: 88.4%
inhibition [6]: -0.195%
RAM network inhibition [7]: 3%

O=C(C1CCC(Cn2c(=O)[nH]c3ccccc3c2=O)CC1)N1CCN(c2ccccc2)CC1 (configuration not stated)
growth inhibition [1]: -14.3%
growth inhibition [2]: -1.08%
viability increase [3]: 2.93%
viability [4]: 82.6%
viability [5]: 67.6%
inhibition [6]: 1.81%
RAM network inhibition [7]: 6.69%

O=C(c1ccccc1)c1ccc2nc(N3CCN(C(=O)c4ccco4)CC3)c3nncn3c2c1
growth inhibition [1]: -3.47%
growth inhibition [2]: 11.3%
viability increase [3]: -3.94%
viability [4]: 65.3%
viability [5]: 72.7%
inhibition [6]: 2.05%
RAM network inhibition [7]: -0.16%

COC(=O)C1=CN(CC2CCCO2)C=C(C(=O)OC)C1c1ccsc1 (configuration not stated)
growth inhibition [1]: -22.4%
growth inhibition [2]: -3.27%
viability increase [3]: -4.97%
viability [4]: 92.1%
viability [5]: 97.5%
inhibition [6]: 0.125%
RAM network inhibition [7]: 4.53%

N=c1n(CCO)c2ccccc2n1CCOc1ccc(Cl)cc1Cl
growth inhibition [1]: -0.15%
growth inhibition [2]: 4.96%
viability increase [3]: -8.35%
viability [4]: 1.5% (active)
viability [5]: 1.54% (active)
inhibition [6]: 1%
RAM network inhibition [7]: 0.72%

O=C(C1CCC(CNc2c(N3CCOCC3)c(=O)c2=O)CC1)N1CCN(c2ccccc2)CC1 (configuration not stated)
growth inhibition [1]: -0.4%
growth inhibition [2]: -8.31%
viability increase [3]: -1.19%
viability [4]: 95.8%
viability [5]: 83.7%
inhibition [6]: 2.86%
RAM network inhibition [7]: 1.31%

Cn1c(Cn2c(=O)sc3ccccc32)nnc1SCC(=O)NCc1ccc(F)cc1
growth inhibition [1]: -13.5%
growth inhibition [2]: -17.4%
viability increase [3]: -1.09%
viability [4]: 104%
viability [5]: 95%
inhibition [6]: 3.3%
RAM network inhibition [7]: 2.63%

CCOC(=O)N1CCN(C(=O)c2ccc3c(=O)n(CCC4=CCCCC4)c(=S)[nH]c3c2)CC1
growth inhibition [1]: -6.92%
growth inhibition [2]: 3.16%
viability increase [3]: -7.23%
viability [4]: 49.1%
viability [5]: 45.5%
inhibition [6]: 3.38%
RAM network inhibition [7]: 4.35%

CCN(c1cccc(C)c1)c1ncnc2nc[nH]c12
growth inhibition [1]: -4.6%
growth inhibition [2]: 15.6%
viability increase [3]: -3.73%
viability [4]: 103%
viability [5]: 95.9%
inhibition [6]: 0.95%
RAM network inhibition [7]: 0.64%

Cc1ccc(Sc2oc(/C=N/n3cnnc3)cc2Br)cc1
growth inhibition [1]: 0.63%
growth inhibition [2]: 4.41%
viability increase [3]: -7%
viability [4]: 6.77% (active)
viability [5]: 6.87% (active)
inhibition [6]: 1.4%
RAM network inhibition [7]: 3.27%

O=C(COC(=O)c1cnccn1)c1ccc(Br)cc1
growth inhibition [1]: -9.27%
growth inhibition [2]: -14.4%
viability increase [3]: 0.41%
viability [4]: 101%
viability [5]: 96.7%
inhibition [6]: 1.94%
RAM network inhibition [7]: 2.72%

CCOc1cc2[nH]c(=O)n(Cc3ccc(C(=O)NCCOC)cc3)c(=O)c2cc1OCC
growth inhibition [1]: -16.2%
growth inhibition [2]: -6.54%
viability increase [3]: -1.54%
viability [4]: 97.8%
viability [5]: 95.2%
inhibition [6]: 0.03%
RAM network inhibition [7]: 6.22%

COCc1cc(=O)n2[nH]c(-c3cccc(Br)c3)cc2n1
growth inhibition [1]: -25.1%
growth inhibition [2]: -16.1%
viability increase [3]: -2.23%
viability [4]: 92.9%
viability [5]: 86.7%
inhibition [6]: 0.76%
RAM network inhibition [7]: 5.82%

CC(=O)OCCn1c(=O)c2cc3c(=O)n(CCOC(C)=O)c(=O)c3cc2c1=O
growth inhibition [1]: -7.22%
growth inhibition [2]: -6.18%
viability increase [3]: -0.09%
viability [4]: 101%
viability [5]: 98.3%
inhibition [6]: 1.84%
RAM network inhibition [7]: 1.25%

CCCCNc1ncnc2c1cnn2-c1ccc(C)cc1C
growth inhibition [1]: 6.55%
growth inhibition [2]: 9.48%
viability increase [3]: -3.72%
viability [4]: 92.8%
viability [5]: 89.2%
inhibition [6]: -0.12%
RAM network inhibition [7]: 0.27%

O=C(CSc1nc(-c2ccco2)cc(C(F)(F)F)n1)N1CCN(Cc2ccccc2)CC1
growth inhibition [1]: -6.8%
growth inhibition [2]: -13.4%
viability increase [3]: -4.54%
viability [4]: 86.8%
viability [5]: 82.8%
inhibition [6]: -0.555%
RAM network inhibition [7]: 6.26%

Cc1ccc(C(=O)CC2(O)C(=O)N(C)c3ccccc32)o1 (configuration not stated)
growth inhibition [1]: -7.12%
growth inhibition [2]: -13.5%
viability increase [3]: -2.33%
viability [4]: 99.3%
viability [5]: 96.2%
inhibition [6]: 0.645%
RAM network inhibition [7]: 1.32%

CCOC(=O)NC(Nc1ncccn1)(C(F)(F)F)C(F)(F)F
growth inhibition [1]: 0.98%
growth inhibition [2]: -5.49%
viability increase [3]: -3.34%
viability [4]: 94.4%
viability [5]: 97.5%
inhibition [6]: 1.17%
RAM network inhibition [7]: 0.47%

CCOC(=O)N1CCN(c2c(NCc3ccccn3)c(=O)c2=O)CC1
growth inhibition [1]: 8.16%
growth inhibition [2]: 18.2%
viability increase [3]: -1.44%
viability [4]: 103%
viability [5]: 96%
inhibition [6]: 1.28%
RAM network inhibition [7]: 1.45%

COc1ccc2c(c1)OC13CCN(C)CC1C2C(C(=O)c1ccc(F)cc1)C(=O)N3 (configuration not stated)
growth inhibition [1]: -25.9%
growth inhibition [2]: -21.6%
viability increase [3]: -4.02%
viability [4]: 78.9%
viability [5]: 81.4%
inhibition [6]: 0.27%
RAM network inhibition [7]: 0.97%

CCOC(=O)N1CCN(C(=O)c2ccccc2Oc2ccccc2)CC1
growth inhibition [1]: -5.57%
growth inhibition [2]: 0.11%
viability increase [3]: -1.94%
viability [4]: 91%
viability [5]: 93.3%
inhibition [6]: -0.56%
RAM network inhibition [7]: 0.52%

CN(C)c1nc2c(c(=O)[nH]c(=O)n2C)n1Cc1ccc(F)cc1
growth inhibition [1]: -2.72%
growth inhibition [2]: 6.59%
viability increase [3]: -0.31%
viability [4]: 107%
viability [5]: 100%
inhibition [6]: 1.74%
RAM network inhibition [7]: 2.1%

CCOC(=O)c1c(C)n(C)c2ccc(OCC(N)=O)cc12
growth inhibition [1]: -3.96%
growth inhibition [2]: -11%
viability increase [3]: -4.45%
viability [4]: 100%
viability [5]: 99.3%
inhibition [6]: 1.96%
RAM network inhibition [7]: 6.79%

CCCn1c(CCC(=O)O)ccc1-c1cccs1
growth inhibition [1]: 5.45%
growth inhibition [2]: 7.04%
viability increase [3]: -2.75%
viability [4]: 93.4%
viability [5]: 102%
inhibition [6]: 0.78%
RAM network inhibition [7]: -0.03%

From PubChem BioAssay
